Measurements as given in ChEMBL document CHEMBL2396597, “Synthesis and evaluation of novel orally active p53-MDM2 interaction inhibitors” (Bioorg Med Chem, 2013).
Values belong to the compound of their own block, whether it stands above or below them.

Columns and labels:
[1] = Metabolic stability in mouse liver microsomes assessed as compound remaining at 1 uM after 30 mins by LC-MS/MS analysis; format: ADME, Microsome; settings: read-out: Stability
Method in brief: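 Compound at 1 μM final was incubated with mouse hepatic microsomes (0.5 mg/mL protein) in sodium phosphate buffer pH 7.4 at 37°C. Reaction was started with an NADPH-generating system and stopped with MeOH after 30 min. Samples were centrifuged, and loss of parent was measured by LC-MS/MS as % remaining.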

[2] = Drug uptake in tumor of NOD/SCID mouse xenografted with human MV4-11 cells at 100 mg/kg, po measured at 6 hrs by LC-MS/MS analysis; format: ADME, organism-based, Neoplasm; parameters: dose 100 mg/kg, route oral; settings: read-out: Drug uptake
Method in brief: (§1)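 Tumor-bearing mice were given 100 mg/kg orally, suspended in Japanese Pharmacopoeia First Fluid (pH 1.2). Tumors were collected at 1, 2, 4, 6 and 24 h after dosing and homogenized. Tumor drug concentration was quantified by LC/MS/MS on an ODS column.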

[3] = Drug uptake in tumor of NOD/SCID mouse xenografted with human MV4-11 cells at 100 mg/kg, po measured at 4 hrs by LC-MS/MS analysis; format: ADME, organism-based, Neoplasm; parameters: dose 100 mg/kg, route oral; settings: read-out: Drug uptake; method in brief: as §1
[4] = Drug uptake in tumor of NOD/SCID mouse xenografted with human MV4-11 cells at 100 mg/kg, po measured at 2 hrs by LC-MS/MS analysis; format: ADME, organism-based, Neoplasm; parameters: dose 100 mg/kg, route oral; settings: read-out: Drug uptake; method in brief: as §1
[5] = Drug uptake in tumor of NOD/SCID mouse xenografted with human MV4-11 cells at 100 mg/kg, po measured at 1 hr by LC-MS/MS analysis; format: ADME, organism-based, Neoplasm; parameters: dose 100 mg/kg, route oral; settings: read-out: Drug uptake; method in brief: as §1
[6] = Plasma concentration in NOD/SCID mouse at 100 mg/kg, po measured at 6 hrs; format: ADME, organism-based; parameters: dose 100 mg/kg, route oral
[7] = Plasma concentration in NOD/SCID mouse at 100 mg/kg, po measured at 24 hrs; format: ADME, organism-based; parameters: dose 100 mg/kg, route oral
[8] = Plasma concentration in NOD/SCID mouse at 100 mg/kg, po measured at 4 hrs; format: ADME, organism-based; parameters: dose 100 mg/kg, route oral
[9] = Plasma concentration in NOD/SCID mouse at 100 mg/kg, po measured at 1 hr; format: ADME, organism-based; parameters: dose 100 mg/kg, route oral
[10] = Plasma concentration in NOD/SCID mouse at 100 mg/kg, po measured at 2 hrs; format: ADME, organism-based; parameters: dose 100 mg/kg, route oral
[11] = AUC in NOD/SCID mouse at 100 mg/kg, po; format: ADME, organism-based; parameters: dose 100 mg/kg, route oral; settings: plasma
[12] = Drug uptake in tumor of NOD/SCID mouse xenografted with human MV4-11 cells at 100 mg/kg, po measured at 24 hrs by LC-MS/MS analysis; format: ADME, organism-based, Neoplasm; parameters: dose 100 mg/kg, route oral; settings: read-out: Drug uptake; method in brief: as §1

remaining at 0.5 h, 1 µM [1]: 63%
Structure (SMILES): CC(C)C1=C(C(=O)N2[C@H](C)CC[C@H]2C(=O)N2CCN(C)[C@@H](C)C2)SC2=N[C@@](C)(c3ccc(Cl)cc3)[C@@H](c3ccc(Cl)cc3)N21

remaining at 0.5 h, 1 µM [1]: 38%
Structure (SMILES): CC[C@@H]1CC[C@@H](C(=O)N2CCN(C(C)=O)CC2)N1C(=O)C1=C(C(C)C)N2C(=N[C@@](C)(c3ccc(Cl)cc3)[C@H]2c2ccc(Cl)cc2)S1

concentration at 6 h [2]: 25200 ng/mL
concentration at 4 h [3]: 31200 ng/mL
concentration at 2 h [4]: 32700 ng/mL
concentration at 1 h [5]: 31500 ng/mL
concentration at 6 h [6]: 48200 ng/mL
concentration at 24 h [7]: 100 ng/mL
concentration at 4 h [8]: 46400 ng/mL
concentration at 1 h [9]: 59600 ng/mL
concentration at 2 h [10]: 68400 ng/mL
AUC [11]: 737 µg·h/mL
remaining at 0.5 h, 1 µM [1]: 59%
Structure (SMILES): CC[C@@H]1CC[C@@H](C(=O)N2CCN(C(C)=O)[C@H](C)C2)N1C(=O)C1=C(C(C)C)N2C(=N[C@@](C)(c3ccc(Cl)cc3)[C@H]2c2ccc(Cl)cc2)S1

remaining at 0.5 h, 1 µM [1]: 84%
Structure (SMILES): CC(C)C1=C(C(=O)N2[C@H](C)CC[C@H]2C(=O)N2CCN(C)C(C)(C)C2)SC2=N[C@@](C)(c3ccc(Cl)cc3)[C@@H](c3ccc(Cl)cc3)N21

remaining at 0.5 h, 1 µM [1]: 50%
Structure (SMILES): CC[C@@H]1CC[C@@H](C(=O)N2CCN(C)CC2)N1C(=O)C1=C(C(C)C)N2C(=N[C@@](C)(c3ccc(Cl)cc3)[C@H]2c2ccc(Cl)cc2)S1

concentration at 24 h [12]: 4300 ng/mL
concentration at 6 h [2]: 27500 ng/mL
concentration at 4 h [3]: 27900 ng/mL
concentration at 2 h [4]: 23300 ng/mL
concentration at 1 h [5]: 18900 ng/mL
concentration at 6 h [6]: 5700 ng/mL
concentration at 24 h [7]: 300 ng/mL
concentration at 4 h [8]: 7500 ng/mL
concentration at 1 h [9]: 6900 ng/mL
concentration at 2 h [10]: 7800 ng/mL
AUC [11]: 93.1 µg·h/mL
remaining at 0.5 h, 1 µM [1]: 74%
Structure (SMILES): CC(C)C1=C(C(=O)N2[C@H](C)CC[C@H]2C(=O)N2CCN(C)[C@H](C)C2)SC2=N[C@@](C)(c3ccc(Cl)cc3)[C@@H](c3ccc(Cl)cc3)N21

remaining at 0.5 h, 1 µM [1]: 39%
Structure (SMILES): CC(C)C1=C(C(=O)N2[C@@H](C)CC[C@H]2C(=O)N(C)C)SC2=N[C@@](C)(c3ccc(Cl)cc3)[C@@H](c3ccc(Cl)cc3)N21

remaining at 0.5 h, 1 µM [1]: 54%
Structure (SMILES): CC[C@@H]1CC[C@@H](C(=O)N2CCN(C(C)=O)[C@@H](C)C2)N1C(=O)C1=C(C(C)C)N2C(=N[C@@](C)(c3ccc(Cl)cc3)[C@H]2c2ccc(Cl)cc2)S1

remaining at 0.5 h, 1 µM [1]: 6%
Structure (SMILES): CC[C@@H]1CC[C@@H](C(=O)N2CCOCC2)N1C(=O)C1=C(C(C)C)N2C(=N[C@@](C)(c3ccc(Cl)cc3)[C@H]2c2ccc(Cl)cc2)S1

remaining at 0.5 h, 1 µM [1]: 53%
Structure (SMILES): CC(C)C1=C(C(=O)N2[C@H](C)CC[C@H]2C(=O)N(C)C)SC2=N[C@@](C)(c3ccc(Cl)cc3)[C@@H](c3ccc(Cl)cc3)N21

remaining at 0.5 h, 1 µM [1]: 76%
Structure (SMILES): CC[C@@H]1CC[C@@H](C(=O)N2CCN(C)[C@H](C)C2)N1C(=O)C1=C(C(C)C)N2C(=N[C@@](C)(c3ccc(Cl)cc3)[C@H]2c2ccc(Cl)cc2)S1

remaining at 0.5 h, 1 µM [1]: 25%
Structure (SMILES): CC(C)C1=C(C(=O)N2[C@H](C)CC[C@H]2C(=O)N2CCN(C)CC2)SC2=N[C@@](C)(c3ccc(Cl)cc3)[C@@H](c3ccc(Cl)cc3)N21

remaining at 0.5 h, 1 µM [1]: 9%
Structure (SMILES): CC(C)C1=C(C(=O)N2CCC[C@H]2C(=O)N(C)C)SC2=N[C@@](C)(c3ccc(Cl)cc3)[C@@H](c3ccc(Cl)cc3)N21

remaining at 0.5 h, 1 µM [1]: 13%
Structure (SMILES): CC(=O)N1CCN(C(=O)[C@@H]2CC[C@@H](C)N2C(=O)C2=C(C(C)C)N3C(=N[C@@](C)(c4ccc(Cl)cc4)[C@H]3c3ccc(Cl)cc3)S2)CC1

remaining at 0.5 h, 1 µM [1]: 70%
Structure (SMILES): CC[C@@H]1CC[C@@H](C(=O)N(C)C)N1C(=O)C1=C(C(C)C)N2C(=N[C@@](C)(c3ccc(Cl)cc3)[C@H]2c2ccc(Cl)cc2)S1

remaining at 0.5 h, 1 µM [1]: 55%
Structure (SMILES): CC(=O)N1CCN(C(=O)[C@@H]2CC[C@@H](C)N2C(=O)C2=C(C(C)C)N3C(=N[C@@](C)(c4ccc(Cl)cc4)[C@H]3c3ccc(Cl)cc3)S2)C[C@H]1C

remaining at 0.5 h, 1 µM [1]: 47%
Structure (SMILES): CC[C@H]1CC[C@@H](C(=O)N(C)C)N1C(=O)C1=C(C(C)C)N2C(=N[C@@](C)(c3ccc(Cl)cc3)[C@H]2c2ccc(Cl)cc2)S1

remaining at 0.5 h, 1 µM [1]: 65%
Structure (SMILES): CC(=O)N1CCN(C(=O)[C@@H]2CC[C@@H](C)N2C(=O)C2=C(C(C)C)N3C(=N[C@@](C)(c4ccc(Cl)cc4)[C@H]3c3ccc(Cl)cc3)S2)C[C@@H]1C

remaining at 0.5 h, 1 µM [1]: 69%
Structure (SMILES): CC[C@@H]1CC[C@@H](C(=O)N2CCN(C)[C@@H](C)C2)N1C(=O)C1=C(C(C)C)N2C(=N[C@@](C)(c3ccc(Cl)cc3)[C@H]2c2ccc(Cl)cc2)S1
